Data reported in ChEMBL document CHEMBL4706523, “Targeting topoisomerase II with trypthantrin derivatives: Discovery of 7-((2-(dimethylamino)ethyl)amino)indolo[2,1-b]quinazoline-6,12-dione as an antiproliferative agent and to treat cancer” (Eur J Med Chem, 2020).
Values after ≈ are worked out from the molar mass of the structure shown. Active and inactive are the calls of the source. The rule behind the calls is not given here.

Tests used:
[1] = target: T1, DNA topoisomerase 2-alpha (Homo sapiens, UniProt P11388); experiment: Inhibition of human DNA topoisomerase 2alpha assessed as suppression of decatenation using catenated kinetoplast DNA as substrate up to 250 uM measured after 30 mins by SYBR safe DNA staining based staining-based agarose gel electrophoresis method; settings: dose microM <=250, time 30.0 min
T1 sequence (P11388 whole entry): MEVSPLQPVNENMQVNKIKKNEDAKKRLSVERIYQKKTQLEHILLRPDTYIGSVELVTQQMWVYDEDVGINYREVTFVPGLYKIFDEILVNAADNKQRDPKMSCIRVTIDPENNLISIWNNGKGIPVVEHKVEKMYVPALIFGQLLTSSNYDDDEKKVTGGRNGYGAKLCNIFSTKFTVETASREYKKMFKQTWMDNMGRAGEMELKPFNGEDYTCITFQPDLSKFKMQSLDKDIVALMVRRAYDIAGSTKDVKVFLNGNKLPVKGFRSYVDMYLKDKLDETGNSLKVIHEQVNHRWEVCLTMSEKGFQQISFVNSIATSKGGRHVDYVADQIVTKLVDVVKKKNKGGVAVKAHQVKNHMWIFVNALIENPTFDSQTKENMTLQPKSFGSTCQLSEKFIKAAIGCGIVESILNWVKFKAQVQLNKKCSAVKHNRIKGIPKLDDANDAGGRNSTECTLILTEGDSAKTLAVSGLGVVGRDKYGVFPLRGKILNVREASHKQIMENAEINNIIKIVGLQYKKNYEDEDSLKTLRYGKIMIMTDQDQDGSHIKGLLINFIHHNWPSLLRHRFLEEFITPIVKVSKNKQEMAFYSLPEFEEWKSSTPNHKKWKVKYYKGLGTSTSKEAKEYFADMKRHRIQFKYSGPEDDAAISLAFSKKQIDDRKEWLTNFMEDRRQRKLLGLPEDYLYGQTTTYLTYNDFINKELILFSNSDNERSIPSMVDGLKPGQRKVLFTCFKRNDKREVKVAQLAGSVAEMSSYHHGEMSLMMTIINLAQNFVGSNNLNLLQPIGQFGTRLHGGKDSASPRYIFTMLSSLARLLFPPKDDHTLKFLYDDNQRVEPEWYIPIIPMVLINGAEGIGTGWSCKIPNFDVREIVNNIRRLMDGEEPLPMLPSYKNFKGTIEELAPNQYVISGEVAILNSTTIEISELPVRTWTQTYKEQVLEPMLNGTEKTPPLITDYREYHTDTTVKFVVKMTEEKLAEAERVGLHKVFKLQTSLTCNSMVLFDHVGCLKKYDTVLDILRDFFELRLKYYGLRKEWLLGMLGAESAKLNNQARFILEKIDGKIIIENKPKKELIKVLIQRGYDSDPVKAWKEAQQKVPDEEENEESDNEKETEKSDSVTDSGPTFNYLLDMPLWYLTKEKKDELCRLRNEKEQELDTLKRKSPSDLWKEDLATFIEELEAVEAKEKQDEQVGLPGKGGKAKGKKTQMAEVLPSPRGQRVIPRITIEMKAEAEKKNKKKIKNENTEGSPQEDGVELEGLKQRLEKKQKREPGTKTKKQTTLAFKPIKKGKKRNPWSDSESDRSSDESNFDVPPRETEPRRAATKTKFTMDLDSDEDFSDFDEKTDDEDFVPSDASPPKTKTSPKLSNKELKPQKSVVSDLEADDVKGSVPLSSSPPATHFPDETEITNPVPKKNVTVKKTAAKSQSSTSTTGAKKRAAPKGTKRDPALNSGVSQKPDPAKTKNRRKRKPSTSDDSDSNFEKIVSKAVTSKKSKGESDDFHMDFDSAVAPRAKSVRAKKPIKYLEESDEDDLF
In short: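 Human topoII α decatenation kit reaction, with compound or DMSO vehicle at 5% DMSO final. Incubated 30 min at 37°C, products resolved on 1% agarose with SYBR safe stain. IC50 from four-parameter nonlinear regression, mean ± SD of two independent assays. Tested up to 250 μM.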

CCRF-CEM [2] = experiment: Antiproliferative activity against human CCRF-CEM cells assessed as reduction in cell viability after 72 hrs by eosin exclusion dye based light microscopic method; format: functional; settings: for IC50: 72 h; for GI50: time 72 hrs
In short: (§1)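 Suspension leukaemia lines grown in RPMI with 4.5 g/L glucose, 2 mM glutamine, penicillin/streptomycin and 10% heat-inactivated FBS (HL-60 in 20% FBS). Seeded at 0.25x10⁶ cells/mL (Jurkat, CCRF-CEM, CEM/C2) or 0.125x10⁶ cells/mL (HL-60). Treated 72h at 0–64 μM, 37°C, 5% CO₂. Viable cells counted by eosin exclusion in a Bürker chamber, normalised to untreated cells. IC50 from non-linear regression, at least triplicate.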

[3] = Solubility of compound in water; format: physicochemical
In short: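 Samples were stirred for 24 h at 25°C, centrifuged, and supernatants filtered through 0.45 μm PTFE and diluted. Concentration was taken from UV absorbance against a four-point calibration line in PBS with 2% DMSO, and reported as μg/mL.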

[4] = target: T1, DNA topoisomerase 2-alpha; experiment: Inhibition of human DNA topoisomerase 2alpha assessed as suppression of decatenation using catenated kinetoplast DNA as substrate measured after 30 mins by SYBR safe DNA staining based staining-based agarose gel electrophoresis method
In short: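 Human topoII α decatenation kit reaction, with compound or DMSO vehicle at 5% DMSO final. Incubated 30 min at 37°C, products resolved on 1% agarose with SYBR safe stain. IC50 from four-parameter nonlinear regression, mean ± SD of two independent assays.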

[5] = target: T1, DNA topoisomerase 2-alpha; experiment: Potency index, ratio of etoposide IC50 to test compound IC50 for inhibition of human DNA topoisomerase 2alpha
Jurkat = experiment: Antiproliferative activity against human Jurkat cells assessed as reduction in cell viability after 72 hrs by eosin exclusion dye based light microscopic method; format: functional; in short: as §1
CEM/C2 = experiment: Antiproliferative activity against human CEM/C2 cells assessed as reduction in cell viability after 72 hrs by eosin exclusion dye based light microscopic method; format: functional; in short: as §1
HL-60 = experiment: Antiproliferative activity against human HL-60 cells assessed as reduction in cell viability after 72 hrs by eosin exclusion dye based light microscopic method; format: functional; in short: as §1
Homo sapiens [6] = species on record: Homo sapiens; experiment: Selectivity ratio of IC50 for antiproliferative activity against human CCRF-CEM cells to IC50 for antiproliferative activity against human Jurkat cells; format: cell-based
Homo sapiens [7] = species on record: Homo sapiens; experiment: Selectivity ratio of IC50 for antiproliferative activity against human CCRF-CEM cells to IC50 for antiproliferative activity against human MCF7 cells; format: cell-based
Homo sapiens [8] = species on record: Homo sapiens; experiment: Selectivity ratio of IC50 for antiproliferative activity against human CEM/C2 cells to IC50 for antiproliferative activity against human Jurkat cells; format: cell-based
Homo sapiens [9] = species on record: Homo sapiens; experiment: Selectivity ratio of IC50 for antiproliferative activity against human CEM/C2 cells to IC50 for antiproliferative activity against human MCF7 cells; format: cell-based
Homo sapiens [10] = species on record: Homo sapiens; experiment: Selectivity ratio of IC50 for antiproliferative activity against human HL-60 cells to IC50 for antiproliferative activity against human Jurkat cells; format: cell-based
Homo sapiens [11] = species on record: Homo sapiens; experiment: Selectivity ratio of IC50 for antiproliferative activity against human HL-60 cells to IC50 for antiproliferative activity against human MCF7 cells; format: cell-based
Homo sapiens [12] = species on record: Homo sapiens; experiment: Selectivity ratio of IC50 for antiproliferative activity against human HT-29 cells to IC50 for antiproliferative activity against human Jurkat cells; format: cell-based
Homo sapiens [13] = species on record: Homo sapiens; experiment: Selectivity ratio of IC50 for antiproliferative activity against human HT-29 cells to IC50 for antiproliferative activity against human MCF7 cells; format: cell-based
Homo sapiens [14] = species on record: Homo sapiens; experiment: Selectivity ratio of IC50 for antiproliferative activity against human DLD-1 cells to IC50 for antiproliferative activity against human Jurkat cells; format: cell-based
Homo sapiens [15] = species on record: Homo sapiens; experiment: Selectivity ratio of IC50 for antiproliferative activity against human DLD-1 cells to IC50 for antiproliferative activity against human MCF7 cells; format: cell-based
CCRF-CEM [16] = experiment: Potency index, ratio of tryp-tanthrin IC50 to test compound IC50 for antiproliferative activity against human CCRF-CEM cells; format: functional
CCRF-CEM [17] = experiment: Induction of cell cycle arrest in human CCRF-CEM cells assessed as increase in accumulation at G2/M phase for 24 hrs by flow cytometric analysis; format: functional, cell-based; settings: dose 8.0 µM
In short: (§2)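 CCRF-CEM seeded at 0.25x10⁶ cells/mL and treated 24h. Cells were fixed/permeabilised in 70% ethanol for at least 1h, then stained with PI 10 μg/mL plus RNase A 100 μg/mL for 20 min at room temperature in the dark. DNA content was read by flow cytometry, with at least 10000 events, to give subG0, G0-G1, S and G2-M fractions.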

CCRF-CEM [18] = experiment: Induction of cell cycle arrest in human CCRF-CEM cells assessed as decrease in accumulation at G0-G1 phase for 24 hrs by flow cytometric analysis; format: functional, cell-based; settings: dose 8.0 µM; in short: as §2
CCRF-CEM [19] = experiment: Induction of cell cycle arrest in human CCRF-CEM cells assessed as accumulation at G2/M phase at 8 uM for 24 hrs by flow cytometric analysis (reference value: 27%); format: functional; in short: as §2
CCRF-CEM [20] = experiment: Induction of cell death in human CCRF-CEM cells assessed as increase in fragmented DNA at 4 to 8 uM after 24 hrs followed by compound wash out further incubated for 24 hrs by flow cytometric analysis; format: functional, cell-based; settings: dose 4-8 µM
In short: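 Recovery design: CCRF-CEM were treated 24h, then medium was removed by centrifugation, cells were PBS-washed and cultured a further 24h in drug-free complete medium. Cells were then fixed in 70% ethanol and stained with PI 10 μg/mL plus RNase A 100 μg/mL. Flow cytometry scored subG0 cells, those with fragmented DNA, from at least 10000 events.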

CCRF-CEM [21] = experiment: Induction of G2/M cell cycle arrest in human CCRF-CEM cells assessed as increase in cyclin B1 expression at 8 uM by flow cytometric analysis; format: functional, cell-based; settings: time 6-24 hrs, TDE = time-dependent effect
In short: (§3)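 CCRF-CEM exposed to 8 μM for 6, 9, 16 and 24 h. 1×10⁶ cells were fixed in 2% paraformaldehyde, permeabilised in 90% methanol, and stained 30 min with anti-cyclin A or anti-cyclin B1 (1:50), then with secondary (1:200), then PI/RNase A. Flow cytometric MFI was taken in PI-gated G2-M cells and normalised to untreated G2-M cells.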

CCRF-CEM [22] = experiment: Induction of G2/M cell cycle arrest in human CCRF-CEM cells assessed as increase in cyclin A expression at 8 uM after 6 to 24 hrs by flow cytometric analysis; format: functional, cell-based; settings: time 6-24 hrs; in short: as §3
CCRF-CEM [23] = experiment: Inhibition of DNA topoisomerase 2 in human CCRF-CEM cells assessed as increase in gamma-H2Ax expression at 8 uM after 1 to 16 hrs by flow cytometric analysis; format: cell-based; settings: time 1-16 hrs
In short: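 CCRF-CEM exposed to 8 μM for 1, 2, 3, 5 and 16 h. Cells were fixed in 2% paraformaldehyde, permeabilised in 90% methanol, and stained with anti-γ-H2AX (1:40) then secondary (1:200), with PI/RNase A counterstain. γ-H2AX immunofluorescence was read by flow cytometry per cell-cycle phase and expressed as delta γ-H2AX.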

HT-29 = experiment: Antiproliferative activity against human HT29 cells assessed as reduction in cell viability after 72 hrs by 4-methylumbelliferyl heptanoate (MUH) fluorescence assay
MCF7 = experiment: Antiproliferative activity against human MCF7 cells assessed as reduction in cell viability after 72 hrs by 4-methylumbelliferyl heptanoate (MUH) fluorescence assay
DLD-1 = experiment: Antiproliferative activity against human DLD-1 cells assessed as reduction in cell viability after 72 hrs by 4-methylumbelliferyl heptanoate (MUH) fluorescence assay
CCRF-CEM [24] = experiment: Antiproliferative activity against human CCRF-CEM cells assessed as reduction in cell viability at 4 uM after 24 hrs by eosin exclusion dye based light microscopic method
[25] = target: T1, DNA topoisomerase 2-alpha; experiment: Poison activity at human DNA topoisomerase 2 alpha assessed as stabilization of cleavage complex using PBR322 as substrate incubated for 15 mins by ethidium bromide staining based agarose gel electrophoresis method

**Q.** Which inhibition [1] does the source give for `O=C1c2ccc(N3CCOCC3)cc2-n2c1nc1ccccc1c2=O` here?
**A.** inactive

**Q.** With `O=C1c2c(N3CCCCC3)cccc2-n2c1nc1ccccc1c2=O` as the compound, how does the inhibition [1] read?
**A.** inactive

**Q.** With `O=C1c2ccccc2-n2c1nc1ccccc1c2=O` [TRYPTANTHRIN] as the compound, how does the inhibition [1] read?
**A.** inactive

**Q.** What about the IC50 (CCRF-CEM [2]) of the same compound?
**A.** 44.4 µM

**Q.** And the GI50 (CCRF-CEM [2])?
**A.** 14.5 µM

**Q.** What about the solubility ([3]; buffer) of the same compound?
**A.** 91.02 µM (≈ 22.6 µg/mL)

**Q.** Which inhibition [1] does the source give for `CCN(CC)c1cccc2c1C(=O)c1nc3ccccc3c(=O)n1-2` here?
**A.** inactive

**Q.** For `CN1CCN(c2cccc3c2C(=O)c2nc4ccccc4c(=O)n2-3)CC1`, which IC50 [4] is on record?
**A.** 114 µM

**Q.** With `CCN(CC)c1ccc2c(c1)-n1c(nc3ccccc3c1=O)C2=O` as the compound, how does the inhibition [1] read?
**A.** inactive

**Q.** With `CN1CCN(c2ccc3c(c2)-n2c(nc4ccccc4c2=O)C3=O)CC1` as the compound, how does the IC50 [4] read?
**A.** 138 µM

**Q.** Which inhibition [1] does the source give for `O=C1c2c(N3CCOCC3)cccc2-n2c1nc1ccccc1c2=O` here?
**A.** inactive

**Q.** With `CN(C)CCNc1cccc2c1C(=O)c1nc3ccccc3c(=O)n1-2` as the compound, how does the IC50 [4] read?
**A.** 26.6 µM

**Q.** And the Ratio IC50 [5]?
**A.** 2.5

**Q.** What about the Activity (Jurkat) of the same compound?
**A.** Dose-dependent effect

**Q.** What about the IC50 (Jurkat) of the same compound?
**A.** 18.2 µM

**Q.** What about the Activity (CCRF-CEM [2]) of the same compound?
**A.** Dose-dependent effect

**Q.** What about the IC50 (CCRF-CEM [2]) of the same compound?
**A.** 8.26 µM

**Q.** And the GI50 (CCRF-CEM [2])?
**A.** 1.36 µM

**Q.** And the Activity (CEM/C2)?
**A.** Dose-dependent effect

**Q.** What about the IC50 (CEM/C2; CEM/C2, 72 h) of the same compound?
**A.** 9.16 µM

**Q.** What about the Activity (HL-60) of the same compound?
**A.** Dose-dependent effect

**Q.** And the IC50 (HL-60; HL-60, 72 h)?
**A.** 11.5 µM

**Q.** What about the Ratio IC50 (Homo sapiens [6]) of the same compound?
**A.** 2

**Q.** What about the Ratio IC50 (Homo sapiens [7]) of the same compound?
**A.** 3

**Q.** What about the Ratio IC50 (Homo sapiens [8]) of the same compound?
**A.** 2

**Q.** What about the Ratio IC50 (Homo sapiens [9]) of the same compound?
**A.** 3

**Q.** And the Ratio IC50 (Homo sapiens [10])?
**A.** 2

**Q.** And the Ratio IC50 (Homo sapiens [11])?
**A.** 3

**Q.** What about the Ratio IC50 (Homo sapiens [12]) of the same compound?
**A.** 2

**Q.** What about the Ratio IC50 (Homo sapiens [13]) of the same compound?
**A.** 3

**Q.** And the Ratio IC50 (Homo sapiens [14])?
**A.** 2

**Q.** And the Ratio IC50 (Homo sapiens [15])?
**A.** 3

**Q.** What about the “Ratio IC50” value (CCRF-CEM [16]) of the same compound?
**A.** 5

**Q.** And the Activity (CCRF-CEM [17])?
**A.** Dose-dependent effect

**Q.** What about the Activity (CCRF-CEM [18]) of the same compound?
**A.** Dose-dependent effect

**Q.** And the Activity (CCRF-CEM [19])?
**A.** 78%

**Q.** And the Activity (CCRF-CEM [20])?
**A.** Active

**Q.** And the Activity (CCRF-CEM [21])?
**A.** Tde

**Q.** What about the Activity (CCRF-CEM [22]) of the same compound?
**A.** inactive

**Q.** What about the inhibition (CCRF-CEM [23]) of the same compound?
**A.** Active

**Q.** And the solubility ([3]; water, read-out: solubility)?
**A.** 996 µM (≈ 333 µg/mL)

**Q.** And the Activity (HT-29)?
**A.** Dose-dependent effect

**Q.** What about the IC50 (HT-29; HT-29, 72 h) of the same compound?
**A.** 9.4 µM

**Q.** And the Activity (MCF7)?
**A.** Dose-dependent effect

**Q.** And the IC50 (MCF7; MCF7, 72 h)?
**A.** 30.5 µM

**Q.** And the Activity (DLD-1)?
**A.** Dose-dependent effect

**Q.** And the IC50 (DLD-1; DLD-1, 72 h)?
**A.** 7.13 µM

**Q.** And the Activity (CCRF-CEM [24])?
**A.** Active

**Q.** What about the Activity [25] of the same compound?
**A.** inactive

**Q.** For `O=C1c2c(NCCO)cccc2-n2c1nc1ccccc1c2=O`, which inhibition [1] is on record?
**A.** inactive

**Q.** Which inhibition [1] does the source give for `O=C1c2ccc(N3CCCCC3)cc2-n2c1nc1ccccc1c2=O` here?
**A.** inactive
